According to ChEMBL document CHEMBL4765307, “Design, synthesis and biological activity of novel 2,3,4,5-tetra-substituted thiophene derivatives as PI3Kα inhibitors with potent antitumor activity” (Eur J Med Chem, 2020):

What was measured:
T47D = assay: Antiproliferative activity against human T47D cells harboring PIK3CA mutation assessed as reduction in cell viability after 3 days by CellTiter-Glo luminescence assay; assay type: functional, cell-based; conditions: 72 h
In short: (§1)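 ATCC lines, 10% FBS: T47D, H1975, H460 in RPMI1640; U87MG in DMEM; A549 in F12K. Seeded 3×10^3 per well the day before, exposed to 3-fold serial dilutions or DMSO for 3 days at 37 °C, 5% CO2; CellTiter-Glo luminescence.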

[1] = Metabolic stability in rat liver microsomes assessed as parent compound remaining at 1 uM preincubated for 10 mins followed by incubation in phosphate buffer at pH 7.4 for 60 mins by LC-MS/MS analysis; assay type: ADME, Microsome; conditions: time 70 min, read-out: Stabilty
In short: (§2)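 Compound 1 µM with human or rat microsomes 0.5 mg/mL, preincubated 10 min at 37 °C in 100 mM potassium phosphate pH 7.4, 10 mM MgCl2; started with NADPH, sampled 0–60 min, quenched with cold acetonitrile, LC–MS/MS. A parallel no-NADPH control was run.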

[2] = Efflux ratio of permeability from basolateral to apical over apical to basolateral side in human Caco2 cells at 2 uM incubated for 2 hrs by LC-MS/MS analysis; assay type: ADME, cell-based; conditions: Caco-2
In short: (§3)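 Caco-2 monolayers grown 21–28 days; compound 2 µM both directions in duplicate, DMSO <1%; 2 h at 37 °C, 5% CO2 without shaking. Donor and receiver levels by LC/MS/MS; integrity by lucifer yellow. Papp = (dCr/dt)×Vr/(A×C0); efflux ratio = Papp(B-A)/Papp(A-B).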

[3] = Apparent permeability across basolateral to apical side in human Caco2 cells at 2 uM incubated for 2 hrs by LC-MS/MS analysis; assay type: ADME, cell-based; conditions: Caco-2; in short: as §3
NCI-H1975 = assay: Antiproliferative activity against human NCI-H1975 cells harboring PIK3CA mutation assessed as reduction in cell viability after 3 days by CellTiter-Glo luminescence assay; assay type: functional, cell-based; conditions: NCI-H1975, 72 h; in short: as §1
[4] = Clearance in rat liver microsomes at 1 uM measured after 60 mins by LC-MS/MS analysis; assay type: ADME, Microsome; conditions: read-out: CLH; in short: as §2
[5] = biological target: Phosphatidylinositol 4,5-bisphosphate 3-kinase catalytic subunit alpha isoform (Homo sapiens) (UniProt P42336); assay: Inhibition of PI3Kalpha in human T47D cells assessed as inhibition of insulin-stimulated Akt phosphorylation at Ser473 residue at 3 uM preincubated for 2 hrs followed by incubation with insulin for 2 hrs by western blot analysis relative to control; assay type: cell-based; conditions: time 4.0 hrs
Sequence of Phosphatidylinositol 4,5-bisphosphate 3-kinase catalytic subunit alpha isoform (Homo sapiens) (P42336 whole entry, canonical isoform): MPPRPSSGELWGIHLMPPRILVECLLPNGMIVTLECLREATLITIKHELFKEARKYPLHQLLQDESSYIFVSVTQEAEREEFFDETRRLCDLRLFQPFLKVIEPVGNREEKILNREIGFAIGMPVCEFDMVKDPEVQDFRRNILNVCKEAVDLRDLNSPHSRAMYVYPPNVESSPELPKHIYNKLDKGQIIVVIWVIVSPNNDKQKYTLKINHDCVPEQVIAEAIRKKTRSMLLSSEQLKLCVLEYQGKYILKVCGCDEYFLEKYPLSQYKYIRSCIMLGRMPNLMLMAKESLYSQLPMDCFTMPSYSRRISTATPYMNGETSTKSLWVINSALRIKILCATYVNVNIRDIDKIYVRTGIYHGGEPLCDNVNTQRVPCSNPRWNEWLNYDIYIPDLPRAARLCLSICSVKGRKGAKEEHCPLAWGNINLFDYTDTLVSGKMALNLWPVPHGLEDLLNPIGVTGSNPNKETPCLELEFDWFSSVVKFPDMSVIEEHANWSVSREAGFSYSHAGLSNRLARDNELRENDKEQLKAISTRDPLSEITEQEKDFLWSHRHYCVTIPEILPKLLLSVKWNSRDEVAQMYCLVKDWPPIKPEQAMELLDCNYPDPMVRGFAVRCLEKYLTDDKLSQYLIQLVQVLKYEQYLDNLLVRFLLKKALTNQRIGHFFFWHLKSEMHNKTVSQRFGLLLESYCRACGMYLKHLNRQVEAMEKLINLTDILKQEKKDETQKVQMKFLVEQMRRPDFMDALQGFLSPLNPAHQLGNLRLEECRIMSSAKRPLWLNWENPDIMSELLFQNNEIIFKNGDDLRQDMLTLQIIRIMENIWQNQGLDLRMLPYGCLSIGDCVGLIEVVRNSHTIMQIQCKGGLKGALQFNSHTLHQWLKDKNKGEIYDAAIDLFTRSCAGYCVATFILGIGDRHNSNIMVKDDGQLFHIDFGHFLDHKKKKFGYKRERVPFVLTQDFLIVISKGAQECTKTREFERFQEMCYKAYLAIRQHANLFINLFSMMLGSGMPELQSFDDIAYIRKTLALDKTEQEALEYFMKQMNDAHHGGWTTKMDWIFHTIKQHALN
In short: (§4)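 T47D cells given compound at 37 °C for 2 h, then stimulated with 1 µg/mL insulin for 2 h; lysed in RIPA with protease/phosphatase inhibitors and 1 mM PMSF; BCA-normalised SDS-PAGE, PVDF blot probed overnight at 4 °C for total Akt and pAkt Ser473, infrared secondary detection.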

NCI-H460 = assay: Antiproliferative activity against human NCI-H460 cells harboring PIK3CA mutation assessed as reduction in cell viability after 3 days by CellTiter-Glo luminescence assay; assay type: functional, cell-based; conditions: NCI-H460, 72 h; in short: as §1
[6] = biological target: PI3-kinase p110-alpha/p85-alpha (Homo sapiens, UniProt P42336); assay: Inhibition of His-tagged human full length PI3Kalpha coexpressed with p85 alpha in baculovirus expression system using PIP2 peptide as substrate incubated for 1 hr in presence ATP by Kinase-Glo assay
Sequence of PI3-kinase p110-alpha/p85-alpha (P27986 whole entry, canonical isoform): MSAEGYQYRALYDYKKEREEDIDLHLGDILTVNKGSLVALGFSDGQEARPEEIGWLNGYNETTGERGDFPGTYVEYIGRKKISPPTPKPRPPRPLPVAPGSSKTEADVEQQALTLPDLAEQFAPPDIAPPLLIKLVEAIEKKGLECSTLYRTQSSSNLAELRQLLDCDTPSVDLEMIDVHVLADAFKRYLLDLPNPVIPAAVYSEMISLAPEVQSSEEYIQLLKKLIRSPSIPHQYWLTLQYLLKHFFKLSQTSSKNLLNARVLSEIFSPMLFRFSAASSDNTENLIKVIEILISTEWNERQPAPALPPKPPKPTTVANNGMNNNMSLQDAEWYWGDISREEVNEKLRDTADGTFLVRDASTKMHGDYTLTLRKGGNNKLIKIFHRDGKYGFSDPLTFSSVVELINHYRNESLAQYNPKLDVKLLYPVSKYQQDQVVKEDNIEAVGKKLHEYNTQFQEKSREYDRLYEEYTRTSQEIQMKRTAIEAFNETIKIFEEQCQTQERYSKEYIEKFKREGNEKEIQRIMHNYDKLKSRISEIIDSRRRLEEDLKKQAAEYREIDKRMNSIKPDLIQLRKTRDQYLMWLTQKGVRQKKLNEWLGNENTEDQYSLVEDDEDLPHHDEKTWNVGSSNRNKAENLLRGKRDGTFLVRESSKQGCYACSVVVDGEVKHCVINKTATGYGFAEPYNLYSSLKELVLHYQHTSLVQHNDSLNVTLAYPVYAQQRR
Sequence of PI3-kinase p110-alpha/p85-alpha (P42336 whole entry, canonical isoform): as the sequence (P42336 whole entry, canonical isoform) above

[7] = biological target: Phosphatidylinositol 4,5-bisphosphate 3-kinase catalytic subunit alpha isoform (Homo sapiens) (UniProt P42336); assay: Inhibition of PI3Kalpha in human T47D cells assessed as inhibition of insulin-stimulated Akt phosphorylation at Ser473 residue at 0.1 uM preincubated for 2 hrs followed by incubation with insulin for 2 hrs by western blot analysis relative to control; assay type: cell-based; conditions: time 4.0 hrs; in short: as §4
[8] = biological target: Serine/threonine-protein kinase mTOR (Homo sapiens, UniProt P42345); assay: Inhibition of N-terminal FLAG-tagged human recombinant mTOR (1362 to end residues) using ULight-4E-BP1 (Thr37/46) peptide as substrate incubated for 1 hr in presence of ATP by Lance Ultra assay
In short: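 ULight-4E-BP1 (Thr37/46) peptide with 13 µM ATP; 1 h at room temperature. Stopped with EDTA quench buffer plus Eu-anti-phospho-4E-BP1, 15 min shake and 60 min equilibration, TR-FRET read. IC50 from inhibition curves; average of at least two runs.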

[9] = AUC (0 to infinity) in Sprague-Dawley rat at 5 mg/kg, iv measured after 24 hrs by LC-MS/MS analysis; assay type: ADME, organism-based; parameters: route intravenous, dose 5 mg/kg, time 24 hrs; conditions: in vivo
In short: (§5)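 Male SD rats (n=6), single 5 mg/kg intravenous dose; heparinised blood at 0.083–24 h, centrifuged at 4 °C; plasma quantified by LC–MS/MS; noncompartmental parameters.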

[10] = Cmax in Sprague-Dawley rat at 5 mg/kg, iv measured after 24 hrs by LC-MS/MS analysis; assay type: ADME, organism-based; parameters: route intravenous, dose 5 mg/kg, time 24 hrs; conditions: in vivo; in short: as §5
[11] = biological target: Phosphatidylinositol 4,5-bisphosphate 3-kinase catalytic subunit alpha isoform (Homo sapiens) (UniProt P42336); assay: Inhibition of PI3Kalpha in human T47D cells assessed as inhibition of insulin-stimulated Akt phosphorylation at Ser473 residue at 0.3 uM preincubated for 2 hrs followed by incubation with insulin for 2 hrs by western blot analysis relative to control; assay type: cell-based; conditions: time 4.0 hrs; in short: as §4
[12] = Volume of distribution in Sprague-Dawley rat at 5 mg/kg, iv measured after 24 hrs by LC-MS/MS analysis; assay type: ADME, organism-based; conditions: in vivo; in short: as §5
[13] = biological target: PI3-kinase p110-delta/p85-alpha (Homo sapiens, UniProt O00329); assay: Inhibition of N-terminal His6-tagged human recombinant full length PI3Kdelta co-expressed with human recombinant full length P85alpha in baculovirus infected Sf21 cells using PIP2 peptide as substrate incubated for 2 hrs in presence ATP by ADP-Glo Kinase Assay
Sequence of PI3-kinase p110-delta/p85-alpha (P27986 whole entry): as the sequence (P27986 whole entry, canonical isoform) above
Sequence of PI3-kinase p110-delta/p85-alpha (O00329 whole entry): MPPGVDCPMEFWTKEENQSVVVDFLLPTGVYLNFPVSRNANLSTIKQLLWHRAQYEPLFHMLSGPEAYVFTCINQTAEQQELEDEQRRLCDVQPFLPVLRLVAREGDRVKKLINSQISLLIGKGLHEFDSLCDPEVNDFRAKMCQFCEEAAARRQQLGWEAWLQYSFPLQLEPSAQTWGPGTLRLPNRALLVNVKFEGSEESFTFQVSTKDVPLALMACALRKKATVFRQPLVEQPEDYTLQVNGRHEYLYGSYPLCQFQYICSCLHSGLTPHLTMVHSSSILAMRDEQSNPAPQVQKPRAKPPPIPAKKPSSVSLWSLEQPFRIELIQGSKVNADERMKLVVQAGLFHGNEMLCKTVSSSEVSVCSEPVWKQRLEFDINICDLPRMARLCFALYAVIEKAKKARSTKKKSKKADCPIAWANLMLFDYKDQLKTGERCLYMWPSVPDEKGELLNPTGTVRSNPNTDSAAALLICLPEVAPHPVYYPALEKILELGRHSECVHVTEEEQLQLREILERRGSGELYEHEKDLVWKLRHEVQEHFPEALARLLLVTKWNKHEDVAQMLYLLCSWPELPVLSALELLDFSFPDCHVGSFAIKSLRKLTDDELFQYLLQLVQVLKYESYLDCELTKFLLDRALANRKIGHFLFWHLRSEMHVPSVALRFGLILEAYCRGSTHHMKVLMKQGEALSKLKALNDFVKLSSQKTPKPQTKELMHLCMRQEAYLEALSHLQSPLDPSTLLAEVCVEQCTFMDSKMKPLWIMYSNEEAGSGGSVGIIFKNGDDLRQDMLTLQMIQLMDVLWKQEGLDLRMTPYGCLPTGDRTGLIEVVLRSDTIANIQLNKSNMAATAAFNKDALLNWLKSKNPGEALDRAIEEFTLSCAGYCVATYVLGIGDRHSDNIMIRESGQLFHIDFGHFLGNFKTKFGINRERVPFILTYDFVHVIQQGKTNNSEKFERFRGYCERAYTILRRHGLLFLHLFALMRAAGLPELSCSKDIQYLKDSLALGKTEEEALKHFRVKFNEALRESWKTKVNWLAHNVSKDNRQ
In short: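 ADP-Glo reagent 1 for 40 min, then reagent 2 with 60 min equilibration. IC50 from inhibition curves; average of at least two runs.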

U-87 MG = assay: Antiproliferative activity against human U87MG cells harboring PTEN deletion assessed as reduction in cell viability after 3 days by CellTiter-Glo luminescence assay; assay type: functional, cell-based, U-87MG ATCC; conditions: 72 h; in short: as §1
CYP3A4 = CYP3A4 (Homo sapiens, UniProt P08684); assay: Inhibition of CYP3A4 in human liver microsomes using midazolam as substrate at 10 uM preincubated for 10 mins followed by incubation with NADPH for 10 mins by LC- MS/MS analysis; assay type: ADME; conditions: probe midazolam, time 20 min
Sequence of CYP3A4 (P08684 whole entry): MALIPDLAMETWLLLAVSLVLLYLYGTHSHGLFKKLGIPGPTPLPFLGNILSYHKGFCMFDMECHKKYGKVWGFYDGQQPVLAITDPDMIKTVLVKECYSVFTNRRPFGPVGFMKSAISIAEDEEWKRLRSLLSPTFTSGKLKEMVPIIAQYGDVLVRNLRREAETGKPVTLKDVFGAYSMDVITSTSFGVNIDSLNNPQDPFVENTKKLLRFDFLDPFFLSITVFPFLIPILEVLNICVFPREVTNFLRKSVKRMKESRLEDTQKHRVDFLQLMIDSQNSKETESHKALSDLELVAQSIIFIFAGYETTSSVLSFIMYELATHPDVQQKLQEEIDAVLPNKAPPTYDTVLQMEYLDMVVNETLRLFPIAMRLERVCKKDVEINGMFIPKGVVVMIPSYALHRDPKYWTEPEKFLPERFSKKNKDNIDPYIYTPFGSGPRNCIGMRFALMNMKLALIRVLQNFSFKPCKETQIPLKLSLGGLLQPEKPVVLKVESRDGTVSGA
In short: (§6)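 Human liver microsomes 0.25 mg/mL with probe substrate (CYP1A2 10 µM phenacetin; CYP2D6 5 µM dextromethorphan; CYP3A4 2 µM midazolam), test compound 10 µM; 10 min preincubation at 37 °C, NADPH added (final 10 mM), 10 min at 37 °C; stopped with cold acetonitrile containing internal standards; LC-MS/MS.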

[14] = Clearance in Sprague-Dawley rat at 5 mg/kg, iv measured after 24 hrs by LC-MS/MS analysis; assay type: ADME, organism-based; conditions: in vivo; in short: as §5
CYP2D6 = CYP2D6 (Homo sapiens, UniProt P10635); assay: Inhibition of CYP2D6 in human liver microsomes using dextromethorphan as substrate at 10 uM preincubated for 10 mins followed by incubation with NADPH for 10 mins by LC- MS/MS analysis; assay type: ADME; conditions: probe dextromethorphan, time 20 min; in short: as §6
Sequence of CYP2D6 (P10635 whole entry): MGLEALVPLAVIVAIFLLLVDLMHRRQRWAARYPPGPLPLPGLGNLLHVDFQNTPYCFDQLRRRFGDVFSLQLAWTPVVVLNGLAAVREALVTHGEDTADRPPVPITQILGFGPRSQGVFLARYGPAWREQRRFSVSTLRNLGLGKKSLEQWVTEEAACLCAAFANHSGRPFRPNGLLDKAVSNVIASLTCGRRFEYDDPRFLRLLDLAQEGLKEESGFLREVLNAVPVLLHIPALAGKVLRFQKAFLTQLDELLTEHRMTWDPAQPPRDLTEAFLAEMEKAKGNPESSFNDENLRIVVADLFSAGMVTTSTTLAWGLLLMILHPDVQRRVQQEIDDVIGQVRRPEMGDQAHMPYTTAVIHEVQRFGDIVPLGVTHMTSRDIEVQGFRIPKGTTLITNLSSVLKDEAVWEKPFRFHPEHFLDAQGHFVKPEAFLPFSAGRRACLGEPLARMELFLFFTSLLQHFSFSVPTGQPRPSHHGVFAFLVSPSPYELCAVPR

[15] = Clearance in human liver microsomes at 1 uM measured after 60 mins by LC-MS/MS analysis; assay type: ADME, Microsome; conditions: read-out: CLH; in short: as §2
A549 = assay: Antiproliferative activity against human A549 cells assessed as reduction in cell viability after 3 days by CellTiter-Glo luminescence assay; assay type: functional, cell-based; conditions: A549, 72 h; in short: as §1

`N#Cc1c(N2CCOCC2)sc(-c2nc[nH]n2)c1-c1ccc(NC(=O)Nc2ccccc2Cl)cc1` showed an IC50 (T47D) of 310 nM, a remaining at 1 h, 1 µM [1] of 42.6% and an efflux ratio at 2 h, 2 µM [2] of 1.08. The Papp B→A at 2 h, 2 µM [3] was 8.4 ×10⁻⁶ cm/s, the IC50 (NCI-H1975) was 1060 nM and the microsomal CLint at 1 µM [4] was 32.8 µL/min/mg. The inhibition [5] was 90%, the IC50 (NCI-H460) was 200 nM and the IC50 [6] was 9.2 nM. The Ki [6] was 5.1 nM, the inhibition [7] was 58% and the IC50 [8] was 1800 nM. The AUC(0-inf) [9] was 1620 ng·h/mL, the Cmax [10] was 2570 ng/mL and the inhibition [11] was 59%. The Vd [12] was 8.6 L/kg, the IC50 [13] was 275 nM and the Ki [13] was 245 nM. The IC50 (U-87 MG) was 2860 nM, the inhibition at 10 min, 10 µM (CYP3A4) was 1.5% and the clearance [14] was 52.4 mL/min/kg. The inhibition at 10 min, 10 µM (CYP2D6) was 28%, the microsomal CLint at 1 µM [15] was 24.8 µL/min/mg and the IC50 (A549) was 3840 nM.
